In ChEMBL document CHEMBL2331350, “Conjugation to 4-aminoquinoline improves the anti-trypanosomal activity of Deferiprone-type iron chelators” (Bioorg Med Chem, 2013):
Activity calls are given as the source filed them. No cut-off for these calls is given here.

Experiments:
Leishmania infantum [1] = assay: Antileishmanial activity against Leishmania infantum MHOM/BR/1972/LD promastigotes after 48 hrs by MTT assay; type: functional
[2] = Iron cheating activity assessed as pFe3+ value at pH 7.45 by spectrophotometry; type: functional
Outline: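 Automated spectrophotometric titration at 25 °C, 0.1 M KCl, pH 2–12 in 0.1-unit steps, 5 min equilibration for stability constants, 50 mm cuvette; […], total iron 1 mM; data fitted with pHab; pFe³⁺ defined at 10⁻⁶ M metal and 10⁻⁵ M ligand.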

Plasmodium falciparum = assay: Antimalarial activity against Plasmodium falciparum ITG2G1; type: functional
[3] = Selectivity index, ratio of GI50 for human K562 cells to GI50 for Plasmodium falciparum ITG2G1; type: toxicity, cell-based; details: read-out: RatioGI50
[4] = Lipophilicity, log P of the compound; type: physicochemical; details: octanol/water
[5] = Cytotoxicity against human K562 cells; type: cell-based
Trypanosoma cruzi [6] = assay: Antitrypanosomal activity against Trypanosoma cruzi trypomastigotes after 24 hrs by MTT assay; type: functional
Outline: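 T. cruzi trypomastigotes counted by hemocytometer, seeded at 1 × 10⁶ per well; compounds up to 100 µM for 24 h at 37 °C, 5% CO2. Viability from MTT conversion to formazan. Benznidazole positive control; GI50 with 95% CI.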

[7] = Cytotoxicity against human HL60 cells by alamar blue assay; type: cell-based, HL-60
Outline: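 HL-60 cells in RPMI 1640 with 2 mM L-glutamine and 16.7% FBS at 37 °C, 5% CO2, seeded at 10⁵ cells/mL. Viability with Alamar Blue read as in the T. brucei assay (570 nm, reference 630 nm); GI50.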

Trypanosoma brucei [8] = assay: Antitrypanosomal activity against Trypanosoma brucei TC211 after 24 hrs by alamar blue assay; type: functional; details: TC211, 24 h
Outline: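 Bloodstream T. brucei TC211 in Baltz medium with 16.7% heat-inactivated FBS, seeded at 10⁴ cells/mL with compounds in DMSO (final 0.5%; DMSO-only controls). Alamar Blue added after 24 h, then 48 h incubation; absorbance 570 nm, reference 630 nm. Melarsoprol positive control; GI50 with 95% CI.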

[9] = Selectivity index, ratio of GI50 for human HL60 cells to GI50 for Trypanosoma cruzi trypomastigotes; type: toxicity, cell-based, HL-60; details: read-out: RatioGI50
[10] = Selectivity index, ratio of GI50 for human HL60 cells to GI50 for Leishmania infantum MHOM/BR/1972/LD promastigotes; type: toxicity, cell-based, HL-60; details: read-out: RatioGI50
[11] = Selectivity index, ratio of GI50 for human HL60 cells to GI50 for Trypanosoma brucei TC211; type: toxicity, cell-based, HL-60; details: read-out: RatioGI50
Trypanosoma brucei [12] = assay: Antitrypanosomal activity against Trypanosoma brucei TC211 after 24 hrs in presence of FeCl3 by alamar blue assay; type: functional, organism-based
Trypanosoma brucei [13] = assay: Iron cheating activity in Trypanosoma brucei bloodstream forms assessed as increase in fluorescein-labeled transferrin at 50 uM in presence of 16.7% heat inactivated FBS after 24 hrs by flow cytometry relative to untreated control; type: functional
Outline: (§1)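 Bloodstream T. brucei (5 × 10⁵/mL) exposed 24 h in Baltz medium/16.7% heat-inactivated FBS to 50 µM chelator, 25 µM DFO or DMSO control. Washed cells then given 50 µg/mL fluorescein-transferrin in Baltz/2% BSA for 2 h, washed, fixed in 2% formaldehyde/0.05% glutaraldehyde, analysed by flow cytometry.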

Trypanosoma brucei [14] = assay: Antitrypanosomal activity against Trypanosoma brucei TC211 after 24 hrs by alamar blue assay relative to Deferiprone; type: functional
Trypanosoma cruzi [15] = assay: Antitrypanosomal activity against Trypanosoma cruzi trypomastigotes after 24 hrs by MTT assay relative to Chloroquine; type: functional
Leishmania infantum [16] = assay: Antileishmanial activity against Leishmania infantum MHOM/BR/1972/LD intracellular amastigotes at 60 uM after 120 hrs by light microscopy
Trypanosoma brucei [17] = assay: Antitrypanosomal activity against Trypanosoma brucei TC211 after 24 hrs by alamar blue assay relative to Chloroquine; type: functional
Trypanosoma cruzi [18] = assay: Antitrypanosomal activity against Trypanosoma cruzi trypomastigotes after 24 hrs by MTT assay relative to Deferiprone; type: functional
Trypanosoma brucei [19] = assay: Iron cheating activity in Trypanosoma brucei bloodstream forms assessed as increase in fluorescein-labeled transferrin at 25 uM in presence of 16.7% heat inactivated FBS after 24 hrs by flow cytometry relative to untreated control; type: functional; outline: as §1

For `C[C@@H]1[C@H](O)[C@@H](C)/C=C/C=C/C=C/C=C/C=C/C=C/C=C/[C@H](O[C@@H]2O[C@H](C)[C@@H](O)[C@H](N)[C@@H]2O)C[C@@H]2O[C@](O)(C[C@@H](O)C[C@@H](O)[C@H](O)CC[C@@H](O)C[C@@H](O)CC(=O)O[C@H]1C)C[C@H](O)[C@H]2C(=O)O` [AMPHOTERICIN B], the GI50 (Leishmania infantum [1]) was 0.17 µM.

Compound `Cc1cc(NCCCCn2ccc(=O)c(O)c2C)c2ccccc2n1` has an Activity [2] of 21.1, a GI50 (Plasmodium falciparum) of 9 µM and a selectivity ratio [3] of 23. It also gave a logP [4] of -0.48 and a GI50 [5] of 204 µM.

Work on `Cc1c(O)c(=O)ccn1CCNc1ccnc2cc(Cl)ccc12` yielded a GI50 (Plasmodium falciparum) of 7 µM, a selectivity ratio [3] of 26 and a logP [4] of 1.08. It also gave a GI50 [5] of 182 µM.

In the case of `Cc1c(O)c(=O)ccn1C` [DEFERIPRONE], the Activity [2] is reported as 19.3, the GI50 (Plasmodium falciparum) is reported as 67 µM and the GI50 (Trypanosoma cruzi [6]) is reported as > 100 µM. The GI50 (Leishmania infantum [1]) was > 100 µM, the GI50 [7] was > 100 µM and the GI50 (Trypanosoma brucei [8]) was > 100 µM.

`CCCCCCCCCCn1ccc(=O)c(O)c1C` gave a selectivity ratio [9] of 8, a GI50 (Trypanosoma cruzi [6]) of 0.8 µM and a selectivity ratio [10] of 9. For the same compound, the GI50 (Leishmania infantum [1]) was 0.7 µM, the GI50 [7] was 6.3 µM and the selectivity ratio [11] was 5. For the same compound, the GI50 (Trypanosoma brucei [8]) was 1.4 µM.

`Nc1nc(N)nc(Nc2ccc([As]3SCC(CO)S3)cc2)n1` (configuration not stated) [MELARSOPROL] gave a GI50 (Trypanosoma brucei [8]) of 0.0038 µM.

For `Cc1c(O)c(=O)ccn1CCCNc1ccnc2cc(Cl)ccc12`, the logP [4] was 1.32.

In the case of `O=C(Cn1ccnc1[N+](=O)[O-])NCc1ccccc1` [BENZNIDAZOLE], the GI50 (Trypanosoma cruzi [6]) is reported as 441 µM.

Work on `CCCCCCCCn1ccc(=O)c(O)c1C` yielded a selectivity ratio [9] of 4, a GI50 (Trypanosoma cruzi [6]) of 3 µM and a selectivity ratio [10] of 4. For the same compound, the GI50 (Leishmania infantum [1]) was 3.2 µM, the GI50 [7] was 11.2 µM and the selectivity ratio [11] was 3. It also gave a GI50 (Trypanosoma brucei [8]) of 3.6 µM.

For `Cc1c(O)c(=O)ccn1CCCCNc1ccnc2ccccc12`, the Activity (Trypanosoma brucei [12]) was “inactive”, the “fold change (FC)” value (Trypanosoma brucei [13]) was 1.6 and the GI50 (Plasmodium falciparum) was 1.6 µM. The selectivity ratio [3] was 17, the GI50 (Trypanosoma cruzi [6]) was > 100 µM and the logP [4] was 1.25. The GI50 (Leishmania infantum [1]) was > 100 µM, the GI50 [7] was > 100 µM and the GI50 [5] was 27.1 µM. The selectivity ratio [11] was > 13 and the GI50 (Trypanosoma brucei [8]) was 7.6 µM.

Work on `Cc1cc(NC(=O)CCCn2ccc(=O)c(O)c2C)c2ccccc2n1` yielded a GI50 (Plasmodium falciparum) of 6 µM, a selectivity ratio [3] of 21 and a logP [4] of 1.28. It also gave a GI50 [5] of 128 µM.

With `CCN(CC)CCCC(C)Nc1ccnc2cc(Cl)ccc12` (configuration not stated) [CHLOROQUINE] the GI50 (Trypanosoma cruzi [6]) was 22.2 µM, the GI50 (Leishmania infantum [1]) was 3.7 µM and the GI50 (Trypanosoma brucei [8]) was 15.6 µM.

With `Cc1c(O)c(=O)ccn1CCCCNc1ccnc2cc(Cl)ccc12` the Ratio (Trypanosoma brucei [14]) was >25, the GI50 (Plasmodium falciparum) was 2.4 µM and the selectivity ratio [9] was 8. For the same compound, the selectivity ratio [3] was 16, the GI50 (Trypanosoma cruzi [6]) was 6.5 µM and the Ratio (Trypanosoma cruzi [15]) was 4. For the same compound, the logP [4] was 1.4, the selectivity ratio [10] was 2 and the Activity (Leishmania infantum [16]) was “inactive”. For the same compound, the GI50 (Leishmania infantum [1]) was 27.1 µM, the GI50 [7] was 50.3 µM and the Ratio (Trypanosoma brucei [17]) was 4. For the same compound, the GI50 [5] was 38.2 µM, the Ratio (Trypanosoma cruzi [18]) was >15 and the selectivity ratio [11] was 13. It also gave a GI50 (Trypanosoma brucei [8]) of 3.8 µM.

With `NCCCCNc1ccnc2cc(Cl)ccc12` the GI50 (Trypanosoma cruzi [6]) was 46.3 µM, the GI50 (Leishmania infantum [1]) was 42.4 µM and the GI50 [7] was > 100 µM. It also gave a GI50 (Trypanosoma brucei [8]) of 15.8 µM.

With `Cc1c(O)c(=O)ccn1CCN` the GI50 (Trypanosoma cruzi [6]) was > 100 µM, the GI50 (Leishmania infantum [1]) was > 100 µM and the GI50 [7] was 111 µM. The GI50 (Trypanosoma brucei [8]) was > 100 µM.

For `CC(=O)N(O)CCCCCNC(=O)CCC(=O)N(O)CCCCCNC(=O)CCC(=O)N(O)CCCCCN` [DEFEROXAMINE], the “fold change (FC)” value (Trypanosoma brucei [19]) was 2, the Activity [2] was 26.6 and the GI50 (Plasmodium falciparum) was 28 µM. The GI50 (Leishmania infantum [1]) was 150 µM, the GI50 [7] was 18.4 µM and the GI50 [5] was 33.1 µM. It also gave a GI50 (Trypanosoma brucei [8]) of 2.9 µM.
